# Assays:
# [1] = target: Serotransferrin (Homo sapiens) (UniProt P02787); assay: Ability to remove iron from human iron transport protein transferrin, at a concentration of 0.2 mM, expressed as % iron removal in 30 minutes; assay type: functional
# Summary of the method: (§1)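 Diferric transferrin was made from apotransferrin saturated with fresh Fe(NTA)2^3-, then gel-filtered in 0.1 M NaClO4/0.1 M Tris-HCl pH 7.4 (≥95% saturation by A280/A466 ≤24, A428/A466 = 0.85). The ligand was dissolved in 0.1 M Tris-HCl pH 7.4 with slight heating and mixed 1:1 with transferrin ([Fe2Tf] 2.9 × 10^-5 M) at 25.0 °C. Visible spectra were followed at 466 nm, and % iron removed was read at 30 min.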
# [2] = Relative effectiveness at a concentration of 0.2mM, on removal of Fe from transferrin as compared to Desferal; assay type: functional
# Summary of the method: (§2)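 Iron removal was measured spectrophotometrically from diferric transferrin (2.9 × 10^-5 M) in 0.1 M Tris-HCl pH 7.4 at 25.0 °C. A rough second-order rate constant k2 was taken as the % iron removed after 30 min divided by the initial ferric transferrin and ligand concentrations. The value is expressed as the ratio to the Desferal k2.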
# [3] = target: Serotransferrin (Homo sapiens) (UniProt P02787); assay: Ability to remove iron from human iron transport protein transferrin, at a concentration of 0.1 mM, expressed as % iron removal in 30 minutes; assay type: functional; summary of the method: as §1
# [4] = Relative effectiveness at a concentration of 0.1 mM, on removal of Fe from transferrin as compared to Desferal; assay type: functional; summary of the method: as §2
# [5] = target: Serotransferrin (Homo sapiens) (UniProt P02787); assay: Ability to remove iron from transferrin, at a concentration of 0.1 mM, expressed as % iron removal in 30 minutes; assay type: functional; details: 0.2 mM; in the assay text read “0.2 mM” for “0.1 mM”; summary of the method: as §1
# [6] = target: Serotransferrin (Homo sapiens) (UniProt P02787); assay: Ability to remove iron from human iron transport protein transferrin, at a concentration of 1.2mM, expressed as % iron removal in 30 minutes; assay type: functional; summary of the method: as §1
# [7] = target: Serotransferrin (Homo sapiens) (UniProt P02787); assay: Ability to remove iron from transferrin, at a concentration of 0.2 mM, expressed as % iron removal in 30 minutes; assay type: functional; summary of the method: as §1
# [8] = target: Serotransferrin (Homo sapiens) (UniProt P02787); details: 500 mM
# [9] = target: Serotransferrin (Homo sapiens) (UniProt P02787); assay: Ability to remove iron from human iron transport protein transferrin, at a concentration of 20 mM, expressed as % iron removal in 30 minutes; assay type: functional
# [10] = Relative effectiveness at a concentration of 20 mM, on removal of Fe from transferrin as compared to Desferal; assay type: functional
# Chain of Serotransferrin (Homo sapiens) (P02787 whole entry): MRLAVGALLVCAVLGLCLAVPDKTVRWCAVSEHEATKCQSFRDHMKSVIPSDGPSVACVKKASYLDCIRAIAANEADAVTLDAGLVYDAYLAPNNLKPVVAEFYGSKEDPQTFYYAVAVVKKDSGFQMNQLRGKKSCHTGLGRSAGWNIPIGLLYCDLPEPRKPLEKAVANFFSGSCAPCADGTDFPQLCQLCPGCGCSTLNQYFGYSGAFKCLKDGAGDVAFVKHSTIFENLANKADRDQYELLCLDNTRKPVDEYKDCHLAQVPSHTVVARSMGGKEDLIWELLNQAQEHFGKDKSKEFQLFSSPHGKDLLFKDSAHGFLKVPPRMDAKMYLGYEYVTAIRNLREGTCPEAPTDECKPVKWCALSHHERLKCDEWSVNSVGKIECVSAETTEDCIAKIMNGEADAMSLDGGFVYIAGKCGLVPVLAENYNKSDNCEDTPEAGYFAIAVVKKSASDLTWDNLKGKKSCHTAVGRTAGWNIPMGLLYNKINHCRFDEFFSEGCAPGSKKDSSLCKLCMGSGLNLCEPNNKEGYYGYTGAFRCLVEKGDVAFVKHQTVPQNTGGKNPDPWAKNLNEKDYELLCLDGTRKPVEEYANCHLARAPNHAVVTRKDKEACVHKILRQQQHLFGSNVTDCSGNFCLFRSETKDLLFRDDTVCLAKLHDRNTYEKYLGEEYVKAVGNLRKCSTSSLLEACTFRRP
structure (smiles),measurement,setting,value
O=C(N[C@H]1COC(=O)[C@@H](NC(=O)c2cccc(O)c2O)COC(=O)[C@@H](NC(=O)c2cccc(O)c2O)COC1=O)c1cccc(O)c1O,Fe removed,[1],6%
same,Ratio,[2],120
CC(=O)N(O)CCCCCNC(=O)CCC(=O)N(O)CCCCCNC(=O)CCC(=O)N(O)CCCCCNC(=O)c1cccc(O)c1O,Fe removed,[3],2%
same,Ratio,[4],180
CC(=O)N(O)CCCCCNC(=O)CCC(=O)N(O)CCCCCNC(=O)CCC(=O)N(O)CCCCCNC(=O)c1ccc(C(=O)O)c(O)c1O,Fe removed,[5],3%
same,Fe removed,[6],18%
same,Ratio,[2],130
O=C(O)CN(CCN(CC(=O)O)CC(=O)O)CC(=O)O,Fe removed,[7],0%
same,Fe removed,[8],37%
CC(=O)N(O)CCCCCNC(=O)CCC(=O)N(O)CCCCCNC(=O)CCC(=O)N(O)CCCCCN,Fe removed,[9],5%
same,Ratio,[10],1

# From ChEMBL document CHEMBL1122350, “Ferric ion sequestering agents. 11. Synthesis and kinetics of iron removal from transferrin of catechoyl derivatives of desferrioxamine B” (J Med Chem, 1983)
